Active and inactive are the calls of the source. The calls are words filed in the database; no cut-off is given here.

Series [1] in a line: Drug level in pooled human liver microsomes treated with 50 uM 1-(5-(4-(tert-Pentyl)phenoxy)pentyl)azepane hydrogen oxalate after 2 hrs in presence of NADPH by LC/MS analysis. In kind it is ADME, microsome. In outline: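 Pooled human liver microsomes (1 mg/ml) in 0.1 M Tris-HCl pH 7.4 with compound at 50 μM. After 5 min preincubation at 37 °C, reaction was started with NADPH regeneration system and run 2 h at 37 °C. Stopped with cold methanol and centrifuged. Supernatant analysed by UPLC-ESI tandem quadrupole MS.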
Background: Microsomes from liver hold many membrane-bound enzymes, among them those of drug oxidation.

The target of series [2] is Histamine H3 receptor (Homo sapiens, UniProt Q9Y5N1). The experiment in a line: Displacement of [125I]Iodoproxyfan from recombinant human histamine H3 receptor expressed in CHOK1 cell membranes after 90 mins. The procedure, abridged:
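Membranes of CHO-K1 cells expressing hH3R were incubated 90 min at 25 °C, shaken at 250 rpm, with [125I]iodoproxyfan (16–50 pM) and test compound. Nonspecific binding was defined with 1 μM imetit. Separation by filtration on PEI-treated GF/B filters. Ki obtained from IC50 by Cheng-Prusoff.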
A general note: Displacement assays read how much labelled ligand stays bound in the presence of the test substance.

Series [3] relates to Mus musculus. The series is described as follows: Anticonvulsant activity in CF-1 albino mouse assessed as protection against maximal electroshock-induced seizures at 30 mg/kg, ip after 0.5 hrs. In kind it is functional, organism-based. The procedure, abridged: (§1)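 Male CF-1 albino mice received compound i.p. as a suspension in 0.5% methylcellulose (30, 100 or 300 mg/kg). Maximal electroshock seizure test read 0.5 h and 4 h after dosing. Result given as animals protected/animals tested.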
A general note: In the maximal electroshock model the usual endpoint is tonic extension of the hind limbs.

Series [4] concerns Mus musculus. The series is described as follows: Anticonvulsant activity in CF-1 albino mouse assessed as protection against maximal electroshock-induced seizures at 30 mg/kg, ip after 4 hrs. It is filed as functional, organism-based. In outline:
as §1

The subject of series [5] is Mus musculus. The experiment in a line: Anticonvulsant activity in CF-1 albino mouse assessed as protection against maximal electroshock-induced seizures at 100 mg/kg, ip after 4 hrs. It is filed as functional, organism-based. The procedure, abridged: as §1
Series [6] has as its system Mus musculus. The experiment in a line: Anticonvulsant activity in CF-1 albino mouse assessed as protection against maximal electroshock-induced seizures at 300 mg/kg, ip after 0.5 hrs. In kind it is functional, organism-based. In outline:
as §1

The test system of series [7] is Mus musculus. The experiment in a line: Anticonvulsant activity in CF-1 albino mouse assessed as protection against subcutaneous pentetrazole-induced seizures at 30 mg/kg, ip after 0.5 hrs. In kind it is functional, organism-based.
Series [8] concerns Mus musculus. The series is described as follows: Anticonvulsant activity in CF-1 albino mouse assessed as protection against subcutaneous pentetrazole-induced seizures at 30 mg/kg, ip after 4 hrs. In kind it is functional, organism-based.
For series [9], the system named is Mus musculus. The series is described as follows: Anticonvulsant activity in CF-1 albino mouse assessed as protection against subcutaneous pentetrazole-induced seizures at 100 mg/kg, ip after 0.5 hrs. It is filed as functional, organism-based.
The subject of series [10] is Mus musculus. The experiment in a line: Anticonvulsant activity in CF-1 albino mouse assessed as protection against subcutaneous pentetrazole-induced seizures at 100 mg/kg, ip after 4 hrs. In kind it is functional, organism-based.
The test system of series [11] is Mus musculus. The series is described as follows: Anticonvulsant activity in CF-1 albino mouse assessed as protection against subcutaneous pentetrazole-induced seizures at 300 mg/kg, ip after 0.5 hrs. In kind it is functional, organism-based.
Series [12] relates to Mus musculus. The experiment in a line: Anticonvulsant activity in CF-1 albino mouse assessed as protection against subcutaneous pentetrazole-induced seizures at 300 mg/kg, ip after 4 hrs. In kind it is functional, organism-based.
In series [13] the test system is Mus musculus. The series is described as follows: Neurotoxicity in CF-1 albino mouse assessed as unable to grasp at 100 mg/kg, ip after 0.5 hrs by rotarod test. In kind it is toxicity, organism-based. The conditions noted are these: in vivo. The procedure, abridged:
(§2)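 Anticonvulsant Screening Program (NINDS) Phase 1 neurotoxicity screen in male albino CF-1 mice. Compounds were given i.p. as suspensions in 0.5% methylcellulose at 30, 100 and/or 300 mg/kg, and animals were observed 0.5 h and 4 h after dosing. The rotarod test was scored as number of animals showing toxicity over number tested, with the kind of toxicity recorded: inability to grasp rotorod, death, diarrhea, continuous seizure activity, loss of righting reflex, myoclonic jerks or tremors.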

In series [14] the test system is Mus musculus. The experiment in a line: Neurotoxicity in CF-1 albino mouse assessed as death at 100 mg/kg, ip after 4 hrs by rotarod test. It is filed as toxicity, organism-based. The note with it: in vivo. In outline:
as §2

For series [15], the system named is Mus musculus. The experiment in a line: Neurotoxicity in CF-1 albino mouse assessed as death at 300 mg/kg, ip after 4 hrs by rotarod test. It is filed as toxicity, organism-based. The conditions noted are these: in vivo. The procedure, abridged: as §2
Series [16] concerns Mus musculus. The experiment in a line: Neurotoxicity in CF-1 albino mouse at 100 mg/kg, ip after 0.5 hrs by rotarod test. It is filed as toxicity, organism-based. The note with it: in vivo. In outline: as §2
Series [17] relates to Mus musculus. The experiment in a line: Neurotoxicity in CF-1 albino mouse assessed as death at 300 mg/kg, ip after 0.5 hrs by rotarod test. The conditions noted are these: in vivo.
For series [18], the system named is Mus musculus. The series is described as follows: […] in po dosed mouse brain assessed as activation in HA release measured after 90 mins. The conditions noted are these: 1.5 h. It is filed as functional.
The test system of series [19] is Mus musculus. The series is described as follows: Anticonvulsant activity in CF-1 albino mouse assessed as protection against maximal electroshock-induced seizures at 100 mg/kg, ip after 0.5 hrs. In kind it is functional, organism-based. The procedure, abridged:
as §1

For series [20], the system named is Mus musculus. The experiment in a line: Neurotoxicity in CF-1 albino mouse at 30 mg/kg, ip after 4 hrs by rotarod test. It is filed as toxicity, organism-based. The conditions noted are these: in vivo. In outline: (§3)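 Male CF-1 mice were dosed i.p. with compound suspended in 0.5% methylcellulose (30, 100 or 300 mg/kg). Neurotoxicity was scored by rotarod 0.5 h and 4 h after dosing, as animals showing toxicity/animals tested. Type of toxicity was noted, e.g. inability to grasp the rod, tremors, death.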

The subject of series [21] is Mus musculus. The series is described as follows: Neurotoxicity in CF-1 albino mouse at 100 mg/kg, ip after 4 hrs by rotarod test. It is filed as toxicity, organism-based. The conditions noted are these: in vivo. In outline:
as §3

Series [22] concerns Mus musculus. The experiment in a line: Neurotoxicity in CF-1 albino mouse at 300 mg/kg, ip after 4 hrs by rotarod test. In kind it is toxicity, organism-based. The note with it: in vivo. In outline:
as §2

Series [23] is described as follows: Lipophilicity of compound by RP-TLC analysis. The conditions noted are these: methanol:acetic acid:water. In kind it is physicochemical. In outline:
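Reversed-phase TLC on RP-18 plates with methanol:acetic acid:water mobile phase (acid constant at 10%, methanol 85–55% in 5% steps). Spots visualised with iodine. RM values were derived from Rf and extrapolated to zero methanol to give RM0.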

Histamine H3 receptor, sequence (Q9Y5N1 whole entry): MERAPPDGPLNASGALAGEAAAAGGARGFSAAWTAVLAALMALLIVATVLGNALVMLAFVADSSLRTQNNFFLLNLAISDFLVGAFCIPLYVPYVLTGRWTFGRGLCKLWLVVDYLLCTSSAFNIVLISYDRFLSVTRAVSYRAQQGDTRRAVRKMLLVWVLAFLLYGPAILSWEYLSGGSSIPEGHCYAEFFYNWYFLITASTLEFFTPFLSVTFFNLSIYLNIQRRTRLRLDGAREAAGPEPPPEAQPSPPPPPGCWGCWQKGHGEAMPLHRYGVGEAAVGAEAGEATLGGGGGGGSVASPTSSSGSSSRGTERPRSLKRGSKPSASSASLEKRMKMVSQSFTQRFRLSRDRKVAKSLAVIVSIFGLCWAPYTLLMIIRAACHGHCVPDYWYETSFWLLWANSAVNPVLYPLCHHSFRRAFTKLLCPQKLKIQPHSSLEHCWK

Consider `CC(CO)c1ccc(OCCCCCN2CCCCCC2)cc1` (centres undefined), for which, in [1], the Drug uptake result is “Active”.

Regarding `CCC(C)(C)c1ccc(OCCCCCCCCN2CCC(C)CC2)cc1.O=C(O)C(=O)O`, in [2], the Ki was 308 nM. The outcome in series [3], in [5] and in series [6] was Active. Also, the result in [4], in series [7], in series [8], in series [9], in [10] and in series [11] was inactive. For the same molecule, the result in [12] was inactive. In addition, the Activity result in [13], in series [14], in series [15], in [16] and in series [17] was “Toxic” throughout.

Turning to `Clc1ccc(CCCOCCCN2CCCCC2)cc1` [PITOLISANT], the ED50 in [18] is 1.5 mg/kg.

Turning to `CCC(C)(C)c1ccc(OCCCCCCCN2CCCCC2)cc1.O=C(O)C(=O)O`, in series [2], the Ki turned out to be 55 nM. For the same molecule, the result in series [3], in [4], in series [5], in [7], in [8] and in series [9] was inactive. In addition, the outcome in series [10] was inactive. The result in [19] and in [6] was Active. Besides, the Activity entry is on record as “Toxic” in series [13]; “Non-Toxic” in series [20]; “Non-Toxic” in [21]; “Non-Toxic” in [22]; “Toxic” in [17]. In [23], this molecule showed a Rm of 2.624.

Usually Ki stands for a measure of affinity in units of concentration, obtained from inhibition or displacement. One may read the ED50 as the dose that gives a 50% effect, or the effect in half of the subjects.

The values above are taken from ChEMBL document CHEMBL4219023, “Synthesis and biological activity of novel tert-amylphenoxyalkyl (homo)piperidine derivatives as histamine H3R ligands” (Bioorg Med Chem, 2017).
